Results on six molecules are retold here after ChEMBL document CHEMBL4330093, “Biphenyl Gal and GalNAc FmlH Lectin Antagonists of Uropathogenic E. coli (UPEC): Optimization through Iterative Rational Drug Design” (J Med Chem, 2019).

Data set [1] in a line: Stability of the compound in simulated intestinal fluid assessed as compound remaining after 2 hrs. Format: ADME. Particulars: for Stability: simulated gi fluid, 2 h.
Data set [2] is described as follows: Drug metabolism in mouse urine assessed as phenol product metabolite formation. The format is ADME, tissue-based.
A short description of data set [3]: Kinetic solubility of the compound at pH 7.4. To be noted: buffer. The format is physicochemical.
Data set [4] can be described thus: Half life in mouse liver microsomes. The format is ADME, Microsome. Particulars: for t1/2: microsomes. In general terms: Microsomes from liver hold many membrane-bound enzymes, among them those of drug oxidation.
Data set [5] is described as follows: Drug metabolism in mouse plasma assessed as phenol product metabolite formation. Format: ADME, cell-free.
The nature of data set [6]: Stability of the compound in simulated gastric fluid assessed as compound remaining after 6 hrs. Particulars: for Stability: simulated gi fluid, 6 h. Format: ADME.
Data set [7] is described as follows: Stability in mouse plasma assessed as compound remaining after 2 hrs. Format: ADME, cell-free. Particulars: for Stability: 2 h.
A short description of data set [8]: Time at which plasma concentration stays above in vitro Escherichia coli C600 C-terminal 6His-tagged biotinylated FmlH lectin domain inhibitory IC50 in CD1 mouse at 20 mg/kg, ip by LC/MS/MS analysis. Format: ADME, organism-based. To be noted: in vivo. The method in brief:
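After a single 20 mg/kg IP dose in mice, plasma concentrations were compared with the ELISA IC50 converted to ng/mL. Persistence beyond the last measured point was inferred by extrapolating the plasma kinetics. For the ELISA IC50, biotinylated FmlH lectin domain (20 μg/mL) bound to sialidase-treated bovine submaxillary mucin, with streptavidin-HRP/TMB readout at 450 nm.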

Data set [9] can be described thus: Plasma concentration in CD1 mouse at 20 mg/kg, ip after 4 hrs by LC/MS/MS analysis. Format: ADME, organism-based. The method in brief:
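Single 20 mg/kg intraperitoneal injection in mice. Plasma drug concentrations were followed over time, including 4 h and 8 h points. Cmax was read from the profile, AUC was calculated, and half-life was derived.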

Data set [10] in a line: Oral bioavailability in Sprague-Dawley rat at 10 mg/kg by LC/MS/MS analysis. Particulars: in vivo. Format: ADME, organism-based.
Data set [11] in a line: Half life in Sprague-Dawley rat at 10 mg/kg, po or 3 mg/kg, iv by LC/MS/MS analysis. Format: ADME, organism-based. Particulars: in vivo. In a few lines:
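Sprague-Dawley rats got a single 10 mg/kg oral or 3 mg/kg IV dose. Compound was measured over time in plasma and in urine, and t1/2 and clearance were derived from the plasma profile.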

≈ marks a conversion by molar mass, not a printed value.

`CC(=O)NC1[C@H](Oc2cccc(C#N)c2-c2cccc(NS(C)(=O)=O)c2)O[C@H](CO)[C@H](O)[C@@H]1O` (single isomer, unassigned): the values for the Stability in data set [1], in [6] and in [7] were 100%, 87% and 89%, respectively. For the same molecule, the Drug metabolism entry in data set [2] and in [5] was “Metabolite_Detected” throughout. Further, the Kinetic_solubility in data set [3] stood at 196 µM. The molecule further showed a t1/2 in [4] of over 2.42 h.
In the case of `CC(=O)N[C@H]1[C@H](Oc2cccc(C)c2-c2cccc(NS(C)(=O)=O)c2)O[C@H](CO)[C@H](O)[C@@H]1O`, the Stability in data set [1], in [6] and in [7] was 100% in each case. The same molecule came in with a Time in data set [8] of 6 h. For the same molecule, the Drug metabolism entry in data set [2] and in data set [5] was “Metabolite_Detected” each time. In data set [4], this molecule returned a t1/2 of over 2.42 h. The molecule also displayed a concentration at 4 h in data set [9] of 79.5 ng/mL.
As for `CC(=O)N[C@H]1[C@H](Oc2cccc(F)c2-c2cccc(NS(C)(=O)=O)c2)O[C@H](CO)[C@H](O)[C@@H]1O`, the figures for the Stability in [1], in data set [6] and in [7] were 94%, 92% and 89%, respectively. The Drug metabolism entry in data set [2] and in data set [5] was “Metabolite_Detected” throughout. Further, the t1/2 in [4] was over 2.42 h.
In the case of `Cc1cccc(O[C@@H]2O[C@H](CO)[C@H](O)[C@H](O)C2NC(=O)C(F)(F)F)c1-c1cccc(NS(C)(=O)=O)c1` (single isomer, unassigned), the remaining at 2 h in [1] (simulated intestinal fluid, read-out: Stability) was 89%; in data set [7] (read-out: Stability), 89%. Also, the Drug metabolism result in data set [2] and in [5] was “Metabolite_Detected” throughout. Also, the solubility kinetic in data set [3] (read-out: Kinetic_solubility) was determined as 164 µM (≈ 87.7 µg/mL). Further, the half-life in data set [4] (liver microsomes) is over 2.42 h. Further, the remaining at 6 h in data set [6] (simulated gastric fluid, read-out: Stability) was 91%.
Molecule `CC(=O)N[C@H]1[C@H](Oc2cccc(C)c2-c2cccc(NS(=O)(=O)C3CC3)c2)O[C@H](CO)[C@H](O)[C@@H]1O` had a F in [10] of under 1%. Also, the values for the Stability in data set [1], in data set [6] and in data set [7] were 100%, 100% and 84%, respectively. The Drug metabolism result in [2] and in data set [5] was “Metabolite_Detected” throughout. In [4], this molecule gave a t1/2 of over 2.42 h.
For the molecule `CC(=O)NC1[C@H](Oc2cccc(C(F)(F)F)c2-c2cccc(NS(C)(=O)=O)c2)O[C@H](CO)[C@H](O)[C@@H]1O` (single isomer, unassigned), the F in [10] is recorded as under 1%. The figures for the Stability in data set [1], in [6] and in data set [7] were 92%, 89% and 92%, respectively. Further, the Drug metabolism entry in [2] and in data set [5] was “Metabolite_Detected” each time. The molecule further had a half-life in [11] of 1.16 h. In data set [3], this molecule showed a Kinetic_solubility of 197 µM. In data set [4], this molecule yielded a t1/2 of over 2.42 h.

As usually defined, the half-life is how long it takes for the measured level to halve.
